Source: ChEMBL document CHEMBL1126871, “Non-steroidal glucocorticoid-like substances: receptor binding and in vivo activity” (J Med Chem, 1993)
Calls of active or inactive are those of the source. The calls are words filed in the database; no cut-off is given here.

What was measured:
[1] = molecular target: T1, Glucocorticoid receptor (Rattus norvegicus) (UniProt P06536); assay: In vivo glucocorticoid profile, depression of adrenal weight in rat at 5 mg/kg peroral dose; assay type: functional, organism-based; design: dose 5 mg/kg
T1 sequence (whole entry): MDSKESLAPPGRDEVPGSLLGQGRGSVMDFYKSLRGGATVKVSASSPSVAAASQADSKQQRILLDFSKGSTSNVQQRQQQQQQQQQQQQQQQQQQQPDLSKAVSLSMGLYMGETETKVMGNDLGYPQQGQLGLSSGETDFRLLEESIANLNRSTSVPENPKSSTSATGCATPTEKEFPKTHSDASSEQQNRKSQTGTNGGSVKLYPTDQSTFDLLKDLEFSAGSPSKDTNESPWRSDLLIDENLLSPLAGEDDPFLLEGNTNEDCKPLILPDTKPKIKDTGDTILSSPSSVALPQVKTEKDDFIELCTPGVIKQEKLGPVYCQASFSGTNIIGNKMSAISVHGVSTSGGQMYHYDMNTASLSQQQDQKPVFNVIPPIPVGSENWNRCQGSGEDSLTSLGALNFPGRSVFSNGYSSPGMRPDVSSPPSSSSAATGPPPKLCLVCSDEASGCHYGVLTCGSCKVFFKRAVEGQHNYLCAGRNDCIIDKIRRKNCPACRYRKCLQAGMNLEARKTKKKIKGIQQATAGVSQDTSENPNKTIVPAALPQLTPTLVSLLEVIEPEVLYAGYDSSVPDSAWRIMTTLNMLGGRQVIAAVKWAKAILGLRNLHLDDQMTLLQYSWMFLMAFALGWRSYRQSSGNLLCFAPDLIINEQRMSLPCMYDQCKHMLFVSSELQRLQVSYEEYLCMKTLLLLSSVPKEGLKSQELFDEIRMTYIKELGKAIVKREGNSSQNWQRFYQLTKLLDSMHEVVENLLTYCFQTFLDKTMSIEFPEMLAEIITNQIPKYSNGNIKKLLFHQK
Summary of the method: (§1)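 Two-week oral glucocorticoid profile in rats. Thymus weight, adrenal weight and body weight gain are each expressed as % change from control.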

[2] = molecular target: T1, Glucocorticoid receptor (Rattus norvegicus); assay: (§2) In vivo glucocorticoid profile, depression of body weight gain without altered food consumption in rat at 5 mg/kg peroral dose; assay type: functional, organism-based; design: dose 5 mg/kg
Summary of the method: (§3)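 Two-week oral dosing test in rats. At the end, thymus weight, adrenal weight and body weight gain are recorded and expressed as % change from control.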

[3] = molecular target: T1, Glucocorticoid receptor (Rattus norvegicus); assay: In vivo glucocorticoid profile, depression of adrenal weight in rat at 1 mg/kg peroral dose; assay type: functional, organism-based; design: dose 1 mg/kg; summary of the method: as §1
[4] = molecular target: T1, Glucocorticoid receptor (Rattus norvegicus); assay: In vivo glucocorticoid profile, depression of adrenal weight in rat at 25 mg/kg peroral dose; assay type: functional, organism-based; design: dose 25 mg/kg; summary of the method: as §3
[5] = molecular target: T1, Glucocorticoid receptor (Rattus norvegicus); assay: In vivo glucocorticoid profile, depression of thymus weight in rat at 1 mg/kg peroral dose; assay type: functional, organism-based; design: dose 1 mg/kg; summary of the method: as §1
[6] = molecular target: T1, Glucocorticoid receptor (Rattus norvegicus); assay: In vivo glucocorticoid profile, depression of thymus weight in rat at 25 mg/kg peroral dose; assay type: functional, organism-based; design: dose 25 mg/kg; summary of the method: as §3
[7] = molecular target: T1, Glucocorticoid receptor (Rattus norvegicus); assay: In vivo glucocorticoid profile, depression of body weight gain without altered food consumption in rat at 25 mg/kg peroral dose; assay type: functional, organism-based; design: dose 25 mg/kg; summary of the method: as §3
[8] = molecular target: T1, Glucocorticoid receptor (Rattus norvegicus); assay: In vivo glucocorticoid profile, depression of thymus weight in rat at 5 mg/kg peroral dose; assay type: functional, organism-based; design: dose 5 mg/kg; summary of the method: as §1
[9] = molecular target: T1, Glucocorticoid receptor (Rattus norvegicus); assay: In vivo anti-inflammatory activity in the rat, alpha-tocopherol filled pouch peroral dose; assay type: functional, organism-based
Summary of the method: (§4)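 Rats receive an air-filled pouch injected with 0.5 mL DL-α-tocopherol. Oral doses are given daily for 7 days, starting on the day of pouch formation, as suspensions in 1% gum tragacanth. ED50 is in mg/kg po.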

[10] = molecular target: T1, Glucocorticoid receptor (Rattus norvegicus); assay: (§5) In vivo glucocorticoid profile, depression of body weight gain without altered food consumption in rat at 1 mg/kg peroral dose; assay type: functional, organism-based; design: dose 1 mg/kg; summary of the method: as §3
[11] = molecular target: T1, Glucocorticoid receptor (Rattus norvegicus); assay: as §2; assay type: functional, organism-based; design: dose 5 mg/kg; summary of the method: as §1; remark: listed apart in the source
[12] = molecular target: T1, Glucocorticoid receptor (Rattus norvegicus); assay: In vivo glucocorticoid profile, depression of adrenal weight in rat at 50 mg/kg peroral dose; assay type: functional, organism-based; design: dose 50 mg/kg; summary of the method: as §1
[13] = molecular target: T1, Glucocorticoid receptor (Rattus norvegicus); assay: In vivo antiinflammatory activity in the rat, alpha-tocopherol filled pouch 25 mg/kg peroral dose; IA = inactive; assay type: functional, organism-based; design: dose 25 mg/kg; summary of the method: as §4
[14] = molecular target: T1, Glucocorticoid receptor (Rattus norvegicus); assay: In vivo glucocorticoid profile, depression of body weight gain without altered food consumption in rat at 50 mg/kg peroral dose; assay type: functional, organism-based; design: dose 50 mg/kg; summary of the method: as §1
[15] = molecular target: T1, Glucocorticoid receptor (Rattus norvegicus); assay: In vivo glucocorticoid profile, depression of thymus weight in rat at 50 mg/kg peroral dose; assay type: functional, organism-based; design: dose 50 mg/kg; summary of the method: as §1
[16] = molecular target: T1, Glucocorticoid receptor (Rattus norvegicus); assay: Relative binding affinity (RBA) for glucocorticoid receptor from rat liver cytosol by displacement of [3H]-RU-28,362
Summary of the method: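 Competitive binding to glucocorticoid receptor in liver cytosol from adrenalectomized rats, with [3H]RU28362 as ligand. RBA is derived from the concentrations of dexamethasone and of competitor giving 50% binding inhibition. A value of zero means binding was too low to measure.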

[17] = molecular target: T1, Glucocorticoid receptor (Rattus norvegicus); assay: as §5; assay type: functional, organism-based; design: dose 1 mg/kg; summary of the method: as §1; remark: listed apart in the source
[18] = molecular target: T1, Glucocorticoid receptor (Rattus norvegicus); assay: In vivo antiinflammatory activity in the rat, alpha-tocopherol filled pouch peroral dose; IA = inactive; assay type: functional, organism-based; summary of the method: as §4
[19] = molecular target: T1, Glucocorticoid receptor (Rattus norvegicus); assay: In vivo glucocorticoid profile, depression of adrenal weight in rat at 100 mg/kg peroral dose; assay type: functional, organism-based; design: dose 100 mg/kg; summary of the method: as §1
[20] = molecular target: T1, Glucocorticoid receptor (Rattus norvegicus); assay: In vivo glucocorticoid profile, depression of thymus weight in rat at 100 mg/kg peroral dose; assay type: functional, organism-based; design: dose 100 mg/kg; summary of the method: as §1
[21] = molecular target: T1, Glucocorticoid receptor (Rattus norvegicus); assay: In vivo glucocorticoid profile, depression of body weight gain without altered food consumption in rat at 100 mg/kg peroral dose; assay type: functional, organism-based; design: dose 100 mg/kg; summary of the method: as §1

Compound: CC(=O)C1CC=C2[C@H](CCC3=Cc4c(cnn4-c4ccc(F)cc4)C[C@@]32C)C1C(C)=O (stereo partly drawn)
- Change [1]: -40%
- Weight gain [2]: -80

Compound: C[C@]12Cc3cnn(-c4ccc(F)cc4)c3C=C1CC[C@@H]1OC3(CC=C12)C(=O)NC(=O)NC3=O
- Change [1]: -30%
- Change [3]: 0%
- Change [4]: -53%
- Change [5]: 0%
- Change [6]: -84%
- Weight gain [7]: -180
- Weight gain [2]: -140
- Change [8]: -72%
- ED50 [9]: 4 mg/kg
- Weight gain [10]: -65

Compound: C[C@]12CCC(=O)C=C1CC[C@@H]1[C@@H]2[C@@H](O)C[C@@]2(C)[C@H]1CC[C@]2(O)C(=O)CO
- ED50 [9]: 18 mg/kg

Compound: C#CCN1C(=O)N(CC#C)C(=O)C2(CC=C3[C@H](CCC4=Cc5c(cnn5-c5ccc(F)cc5)C[C@@]43C)O2)C1=O
- Change [1]: 0%
- Weight gain [11]: 0
- Change [8]: 0%

Compound: CC(C)N1C(=O)N(C(C)C)C(=O)C2(CC=C3[C@H](CCC4=Cc5c(cnn5-c5ccc(F)cc5)C[C@@]43C)O2)C1=O
- Change [12]: 0%
- ED50 [13]: inactive
- Weight gain [14]: 0
- Change [15]: 0%

Compound: CN1C(=O)N(C)C(=O)C2(CC=C3[C@H](CC[C@H]4Cc5c(cnn5-c5ccncc5)C[C@]34C)O2)C1=O
- RBA [16]: 0%

Compound: C[C@H]1C[C@@H]2[C@H]([C@@H](O)C[C@@]3(C)[C@H]2CC[C@]3(O)C(=O)CO)[C@@]2(C)C=CC(=O)C=C12
- Change [1]: -42%
- Change [3]: 0%
- Change [5]: -40%
- Weight gain [11]: -79
- Weight gain [17]: -45
- Change [8]: -70%
- ED50 [9]: 2 mg/kg

Compound: CN1C(=O)N(C)C(=O)C2(CC=C3[C@H](CCC4=Cc5c(cnn5-c5ccncc5)C[C@@]43C)O2)C1=O
- RBA [16]: 0.72%

Compound: C[C@]12Cc3cnn(-c4ccc(F)cc4)c3C=C1CC[C@H]1C2=CCCC1c1ccccn1 (stereo partly drawn)
- ED50 [18]: inactive
- Change [19]: -48%
- Change [20]: -64%
- Weight gain [21]: -88
